Source: ChEMBL document CHEMBL4706503, “A novel pipeline of 2-(benzenesulfonamide)-N-(4-hydroxyphenyl) acetamide analgesics that lack hepatotoxicity and retain antipyresis” (Eur J Med Chem, 2020)
Calls of active or inactive are those of the source. No cut-off for these calls is given here.

Experiments:
[1] = Hepatotoxicity in CD1 mouse assessed as increase in serum alanine aminotransferase level at 600 mg/kg, po measured after 12 hrs; type: toxicity, organism-based; conditions: in vivo
Summary of the method: (§1)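 Male CD1 mice fasted 15 h, given 600 mg/kg po, then fed ad libitum for 12 h. Whole blood taken by transcardial perfusion under 5% isoflurane, without anticoagulant, clotted 0.5 h at 25 °C, spun 1000 g 5 min at 4 °C. Serum stored at −80 °C, then assayed with commercial kits. n = 5 mice per compound; vehicle 0.9% NaCl.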

[2] = Renal toxicity in CD1 mouse assessed as increase in serum creatinine level at 600 mg/kg, po measured after 12 hrs; type: organism-based; conditions: in vivo; summary of the method: as §1
[3] = Hepatotoxicity in CD1 mouse assessed as increase in serum alkaline phosphatase level at 600 mg/kg, po measured after 12 hrs; type: toxicity, organism-based; conditions: in vivo; summary of the method: as §1
[4] = Hepatotoxicity in CD1 mouse assessed as increase in serum aspartate aminotransferase level at 600 mg/kg, po measured after 12 hrs; type: toxicity, organism-based; conditions: in vivo; summary of the method: as §1
Hepatocyte = experiment: Hepatotoxicity in primary human hepatocytes assessed as increase in lactate dehydrogenase release at 500 to 1000 uM measured after 3 to 12 hrs by fluorescence based analysis
HepaRG [5] = experiment: Hepatotoxicity in human HepaRG cells assessed as increase in lactate dehydrogenase release at 50 to 5000 uM […]; type: toxicity, cell-based; conditions: dose 50-5000 µM
Mus musculus [6] = experiment: Analgesic activity in po dosed CD1 mouse assessed as inhibition of acetic acid-induced abdominal writhing treated with acetic acid 25 mins post drug administration and measured after 5 mins for 10 mins; type: functional; conditions: 40 min
Summary of the method: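 Male CD1 mice fasted 15 h; drug suspended in 0.9% NaCl with ≤10% DMSO given po at 5, 10, 20, 40, 80 mg/kg. 0.4% acetic acid 10 mL/kg ip 25 min later; writhes counted 10 min starting 5 min after acid. Compared to vehicle; mean ± SEM, n > 15 per group; ED50 from dose-response curves.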

Cytochrome P450 2D6 = Cytochrome P450 2D6 (Homo sapiens, UniProt P10635); experiment: Inhibition of CYP2D6 (unknown origin) in baculosomes preincubated for 20 mins followed by addition of CYP enzyme-specific substrate and NADP+ and measured after 30 mins by fluorescence based analysis; type: ADME
Summary of the method: (§2)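 Vivid fluorogenic screen: each compound was premixed with CYP baculosomes and a regeneration system (glucose-6-phosphate plus G6P dehydrogenase) for 20 min at room temperature. Isozyme-specific substrate and NADP+ were then added for 30 min at room temperature. Reaction stopped with 0.5 M Tris base; metabolite fluorescence read. IC50 taken from 10-point titration curves.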

[7] = Drug metabolism in CD1 mouse serum assessed as NAPQI formation at 600 mg/kg, po measured after 12 hrs by LC-MS/MS analysis; type: ADME, organism-based; conditions: in vivo
Summary of the method: (§3)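 Male CD1 mice dosed at 600 mg/kg (ip or po). Serum extracted twice with 3 vol ethyl acetate on ice (30 min, 3000 g spin), dried under N2, redissolved in 1:1 MeOH:H2O. LC-MS/MS in positive electrospray MRM mode monitoring m/z 150.3→108.1, identity checked against spiked NAPQI standard retention time (5.1 min).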

[8] = Hepatotoxicity in CD1 mouse assessed as increase in nitrotyrosine formation in liver at 600 mg/kg, po measured after 12 hrs by nitrotyrosine immunostaining based optical microscopy; conditions: in vivo
[9] = Hepatotoxicity in CD1 mouse assessed as loss of chicken wire hepatic tight junctions at 600 mg/kg, po measured after 12 hrs by ZO-1 staining based optical microscopy; type: toxicity, organism-based; conditions: in vivo
Summary of the method: (§4)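 At 12 h, mice under 5% isoflurane were exsanguinated with saline and perfusion-fixed with 10% NBF; livers fixed 24 h, moved to 80% EtOH, paraffin-embedded and sectioned. Stains: H&E (100x), nitrotyrosine, ZO-1 (200x; 3D stacks at 1000x), TUNEL (200x).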

HepaRG [10] = experiment: Hepatotoxicity in human HepaRG cells assessed as decrease in GSH level at 50 to 5000 uM measured after 6 to 24 hrs by Thiol tracker violet dye based fluorescence analysis; type: toxicity, cell-based; conditions: dose lower 50 µM, time lower 6 hrs, dose upper 5000 µM, time upper 24 hrs
Summary of the method: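 HepaRG cells (80% confluent, serum-starved 6–8 h) exposed to 50, 100, 1000 or 5000 μM for 6, 12 or 24 h. Medium then removed and cells rinsed with D-PBS-conditioned medium. Cells were stained 30 min with ThiolTracker Violet; fluorescence read at ex 404/em 526 nm and reported as RFU for cellular GSH.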

Mus musculus [11] = experiment: Antipyretic activity against Baker's yeast-induced hyperthermia model in CD1 mouse at 80 mg/kg, po at 2 hrs post-injection by thermometer based analysis; type: functional, organism-based
Summary of the method: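 Male CD1 mice fasted overnight (15 h); baseline rectal temperature taken, then ip pyrogen (15% baker's yeast, 0.1 mL/kg). Rectal temperature read 4 h later; only febrile animals used, grouped by equal mean temperature. Drug or 0.9% NaCl given po at 80 mg/kg; rectal temperature recorded 2 h later; fall compared with 4 h fever value. Mean ± SEM, n = 10; one-way ANOVA with Sidak post-hoc.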

Cytochrome P450 3A4 = Cytochrome P450 3A4 (Homo sapiens, UniProt P08684); experiment: Inhibition of CYP3A4 (unknown origin) in baculosomes preincubated for 20 mins followed by addition of CYP enzyme-specific substrate and NADP+ and measured after 30 mins by fluorescence based analysis; type: ADME; summary of the method: as §2
Rattus norvegicus = experiment: Analgesic activity in ip dosed complete freund's adjuvant-induced Sprague Dawley rat model of hyperalgesia assessed as inhibition of inflammatory pain measured after 30 mins by von Frey analgesimetric method; type: functional; conditions: 0.5 h
[12] = Toxicity in CD1 mouse assessed as animal survival rate at 600 mg/kg, ip measured for every 4 hrs upto 48 hrs by Kaplan-Meier plot analysis; type: organism-based; conditions: in vivo
Summary of the method: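 Male CD1 mice, four groups of n = 20, given 600 mg/kg ip or 0.9% NaCl vehicle; live animals counted every 4 h for 48 h; Kaplan-Meier survival curves plotted.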

[13] = Hepatotoxicity in CD1 mouse assessed as increase in apoptotic nuclei at 600 mg/kg, po measured after 12 hrs by TUNEL staining; type: toxicity, organism-based; conditions: in vivo; summary of the method: as §4
[14] = Drug metabolism in CD1 mouse serum assessed as NAPQI formation at 600 mg/kg, ip measured after 12 hrs by LC-MS/MS analysis; type: ADME, organism-based; conditions: in vivo; summary of the method: as §3
[15] = Hepatotoxicity in CD1 mouse assessed as liver architecture at 600 mg/kg, po measured after 12 hrs by hematoxylin and eosin staining based optical microscopy; type: toxicity, organism-based; conditions: in vivo; summary of the method: as §4
CYP3A4 = CYP3A4 (Homo sapiens, UniProt P08684); experiment: Inhibition of CYP3A4 (unknown origin) in baculosomes preincubated for 20 mins followed by addition of CYP enzyme-specific substrate and NADP+ and measured after 30 mins by fluorescence based analysis relative to control
CYP2E1 = CYP2E1 (Homo sapiens, UniProt P05181); experiment: Inhibition of CYP2E1 (unknown origin) in baculosomes preincubated for 20 mins followed by addition of CYP enzyme-specific substrate and NADP+ and measured after 30 mins by fluorescence based analysis relative to control
[16] = Hepatotoxicity in CD1 mouse assessed as centrilobular hepatic hemorrhagic necrosis at 600 mg/kg, po measured after 12 hrs by hematoxylin and eosin staining based optical microscopy; type: toxicity, organism-based; conditions: in vivo; summary of the method: as §4

Cytochrome P450 2D6, sequence (P10635 whole entry): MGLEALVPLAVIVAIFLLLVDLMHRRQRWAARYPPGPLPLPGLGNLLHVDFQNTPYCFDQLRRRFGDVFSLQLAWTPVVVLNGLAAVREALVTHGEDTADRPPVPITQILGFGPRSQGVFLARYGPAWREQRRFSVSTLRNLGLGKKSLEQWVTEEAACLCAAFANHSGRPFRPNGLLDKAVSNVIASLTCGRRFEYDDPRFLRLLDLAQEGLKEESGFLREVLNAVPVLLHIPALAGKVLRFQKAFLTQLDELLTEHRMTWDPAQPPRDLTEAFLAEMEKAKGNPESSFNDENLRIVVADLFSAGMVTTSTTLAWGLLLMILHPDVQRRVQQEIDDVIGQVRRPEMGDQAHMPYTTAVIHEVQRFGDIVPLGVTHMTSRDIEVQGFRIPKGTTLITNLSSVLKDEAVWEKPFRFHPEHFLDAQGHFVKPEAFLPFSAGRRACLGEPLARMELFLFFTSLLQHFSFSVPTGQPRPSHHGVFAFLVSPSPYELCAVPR
Cytochrome P450 3A4, sequence (P08684 whole entry): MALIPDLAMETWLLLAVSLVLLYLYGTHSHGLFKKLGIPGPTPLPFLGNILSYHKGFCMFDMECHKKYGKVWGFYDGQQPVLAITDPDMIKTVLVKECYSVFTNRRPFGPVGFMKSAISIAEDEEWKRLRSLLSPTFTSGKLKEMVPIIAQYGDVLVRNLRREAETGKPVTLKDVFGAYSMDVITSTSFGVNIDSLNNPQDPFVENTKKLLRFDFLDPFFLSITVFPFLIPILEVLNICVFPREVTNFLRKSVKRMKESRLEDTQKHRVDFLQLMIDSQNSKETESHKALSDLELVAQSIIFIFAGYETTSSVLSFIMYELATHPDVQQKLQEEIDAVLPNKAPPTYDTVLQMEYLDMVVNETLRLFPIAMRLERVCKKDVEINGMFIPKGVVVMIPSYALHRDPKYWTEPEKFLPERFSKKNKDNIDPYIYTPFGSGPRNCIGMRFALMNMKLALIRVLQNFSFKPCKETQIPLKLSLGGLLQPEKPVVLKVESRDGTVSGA
CYP2E1, sequence (P05181 whole entry): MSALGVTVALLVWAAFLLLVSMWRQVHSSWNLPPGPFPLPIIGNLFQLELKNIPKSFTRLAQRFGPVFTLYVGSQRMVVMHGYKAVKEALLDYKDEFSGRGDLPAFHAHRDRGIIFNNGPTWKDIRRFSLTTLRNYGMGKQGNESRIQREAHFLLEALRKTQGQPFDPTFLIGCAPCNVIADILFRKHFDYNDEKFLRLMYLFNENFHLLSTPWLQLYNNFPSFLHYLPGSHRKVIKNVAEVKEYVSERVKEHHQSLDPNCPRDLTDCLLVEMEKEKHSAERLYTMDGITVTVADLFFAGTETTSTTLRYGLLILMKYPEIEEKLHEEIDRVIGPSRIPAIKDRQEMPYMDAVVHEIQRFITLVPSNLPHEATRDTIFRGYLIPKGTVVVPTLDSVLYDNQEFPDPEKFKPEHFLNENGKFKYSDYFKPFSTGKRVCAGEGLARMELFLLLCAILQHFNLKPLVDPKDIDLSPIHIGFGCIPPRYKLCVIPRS
CYP3A4, sequence (P08684 whole entry): as the sequence (P08684 whole entry) above

Row | SMILES | Activity [1] | Activity [2] | Activity [3] | Activity [4] | Activity (Hepatocyte) | also measured
1 | O=C(CNS(=O)(=O)c1ccccc1C(=O)NC1CCCC1)Nc1ccc(O)cc1 | Non-Toxic | Non-Toxic | Non-Toxic | Non-Toxic | Toxic | 
2 | COc1ccc(CNC(=O)c2ccccc2S(=O)(=O)NCC(=O)Nc2ccc(O)cc2)cc1 | Non-Toxic | Non-Toxic | Non-Toxic | Non-Toxic | Toxic | 
3 | O=C(CNS(=O)(=O)c1ccccc1C(=O)NCc1ccc(Cl)c(Cl)c1)Nc1ccc(O)cc1 | Non-Toxic | Non-Toxic | Non-Toxic | Non-Toxic | Non-Toxic | 
4 | Cc1ccc(CNC(=O)c2ccccc2S(=O)(=O)NCC(=O)Nc2ccc(O)cc2)cc1 | Non-Toxic | Non-Toxic | Non-Toxic | Non-Toxic | Toxic | 
5 | CNC(=O)c1ccccc1S(=O)(=O)NCC(=O)Nc1ccc(O)cc1 | Non-Toxic | Non-Toxic | Non-Toxic | Non-Toxic | Non-Toxic | Activity (HepaRG [5]): Non-Toxic; ED50 (Mus musculus [6]): 45.2 µmol/kg; IC50 (Cytochrome P450 2D6): > 10 µM; Drug metabolism [7]: Metabolite_Notdetected; Activity [8]: Non-Toxic; Activity [9]: Non-Toxic; Activity (HepaRG [10]): Non-Toxic; Activity (Mus musculus [11]): Active; IC50 (Cytochrome P450 3A4): > 10 µM; ED50 (Rattus norvegicus): 198 µmol/kg; survival at 48 h [12]: 100%; Activity [13]: Non-Toxic; Drug metabolism [14]: Metabolite_Notdetected; Activity [15]: Non-Toxic
6 | O=C(CNS(=O)(=O)c1ccccc1C(=O)NCCc1ccccc1)Nc1ccc(O)cc1 |  |  |  |  | Toxic | 
7 | CC(C)NC(=O)c1ccccc1S(=O)(=O)NCC(=O)Nc1ccc(O)cc1 |  |  |  |  | Toxic | 
8 | O=C(CNS(=O)(=O)c1ccccc1C(=O)NCCN1CCCC1)Nc1ccc(O)cc1 | Non-Toxic | Non-Toxic | Non-Toxic | Non-Toxic | Non-Toxic | 
9 | CN(C)C(=O)c1ccccc1S(=O)(=O)NCC(=O)Nc1ccc(O)cc1 | Non-Toxic | Non-Toxic | Non-Toxic | Non-Toxic | Toxic | 
10 | O=C(CNS(=O)(=O)c1ccccc1C(=O)NCc1ccccc1)Nc1ccc(O)cc1 |  |  |  |  | Toxic | 
11 | O=C(CNS(=O)(=O)c1ccccc1C(=O)NCc1ccccn1)Nc1ccc(O)cc1 | Non-Toxic | Non-Toxic | Non-Toxic | Non-Toxic | Toxic | 
12 | O=C(CNS(=O)(=O)c1ccccc1C(=O)N1CCN(Cc2ccccc2)CC1)Nc1ccc(O)cc1 |  |  |  |  | Toxic | 
13 | O=C(CNS(=O)(=O)c1ccccc1C(=O)NCc1ccc([N+](=O)[O-])cc1)Nc1ccc(O)cc1 | Non-Toxic | Non-Toxic | Non-Toxic | Non-Toxic | Non-Toxic | 
14 | NC(=O)c1ccccc1S(=O)(=O)NCC(=O)Nc1ccc(O)cc1 |  |  |  |  | Toxic | 
15 | O=C(CNS(=O)(=O)c1ccccc1C(=O)NCCc1ccc(O)c(O)c1)Nc1ccc(O)cc1 | Non-Toxic | Non-Toxic | Non-Toxic | Non-Toxic | Non-Toxic | Activity (HepaRG [5]): Non-Toxic; ED50 (Mus musculus [6]): 14.7 µmol/kg; IC50 (Cytochrome P450 2D6): > 10 µM; Drug metabolism [7]: Metabolite_Notdetected; Activity [8]: Non-Toxic; Activity [9]: Non-Toxic; inhibition at 0.5 h (CYP3A4): 25%; Activity (HepaRG [10]): Non-Toxic; inhibition at 0.5 h (CYP2E1): 25%; Activity (Mus musculus [11]): Active; IC50 (Cytochrome P450 3A4): 4.82 µM; ED50 (Rattus norvegicus): 177 µmol/kg; survival at 48 h [12]: 100%; Activity [13]: Non-Toxic; Drug metabolism [14]: Metabolite_Notdetected; Activity [15]: Non-Toxic
16 | O=C(CNS(=O)(=O)c1ccccc1C(=O)NCc1cccc(Cl)c1)Nc1ccc(O)cc1 | Non-Toxic | Non-Toxic | Non-Toxic | Non-Toxic | Toxic | 
17 | CCCCNC(=O)c1ccccc1S(=O)(=O)NCC(=O)Nc1ccc(O)cc1 | Non-Toxic | Non-Toxic | Non-Toxic | Non-Toxic | Toxic | 
18 | CC(C)CNC(=O)c1ccccc1S(=O)(=O)NCC(=O)Nc1ccc(O)cc1 | Non-Toxic | Non-Toxic | Non-Toxic | Non-Toxic | Toxic | 
19 | CC(=O)Nc1ccc(O)cc1 [ACETAMINOPHEN] | Toxic | Toxic | Toxic | Toxic |  | Activity (HepaRG [5]): Toxic; ED50 (Mus musculus [6]): 68.6 µmol/kg; IC50 (Cytochrome P450 2D6): > 10 µM; Drug metabolism [7]: Metabolite_Detected; Activity [8]: Toxic; Activity [9]: Toxic; Activity [16]: Toxic; Activity (HepaRG [10]): Toxic; Activity (Mus musculus [11]): Active; ED50 (Rattus norvegicus): 245 µmol/kg; Activity [13]: Toxic; Drug metabolism [14]: Metabolite_Detected
20 | O=C(CNS(=O)(=O)c1ccccc1C(=O)N1CCOCC1)Nc1ccc(O)cc1 |  |  |  |  | Non-Toxic | 
